Compound activity (PubChem)
Most compounds without a hit are left out; they make up all but 1.9% or so of the library.
NPY-Y1 antag = NPY-Y1 (human) receptor antagonism | P25929 | HEK293-CNG Y1 cells, membrane potential fluorescence; NPY at EC95, then isoproterenol | inhibition, % at 3.6 µM | hit rate 1% among 200,000;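 active means inhibition above the campaign mean inhibition of all tested compounds plus 3 SD, cut at about 20% in these data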;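 further: 0% = DMSO wells given NPY plus isoproterenol and 100% = isoproterenol alone without NPY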
Target sequence (P25929 whole entry, looked up): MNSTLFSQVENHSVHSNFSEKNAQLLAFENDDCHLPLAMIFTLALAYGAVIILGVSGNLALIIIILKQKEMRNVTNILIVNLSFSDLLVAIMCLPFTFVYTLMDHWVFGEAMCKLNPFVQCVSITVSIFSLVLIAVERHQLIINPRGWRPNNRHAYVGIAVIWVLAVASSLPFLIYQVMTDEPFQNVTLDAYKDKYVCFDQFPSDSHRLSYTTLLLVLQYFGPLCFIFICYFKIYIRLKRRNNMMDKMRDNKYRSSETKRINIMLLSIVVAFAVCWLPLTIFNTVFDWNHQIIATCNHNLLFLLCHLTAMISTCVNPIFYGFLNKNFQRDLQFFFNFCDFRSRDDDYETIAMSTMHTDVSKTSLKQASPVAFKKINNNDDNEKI
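System: HEK293 cells with Y1 receptor plus CNG channel / Probe or stimulus: NPY 25 nM then isoproterenol 1 µM plus Ro 20-1724 25 µM / Compound: one concentration, 3.6 µM, in 0.4% DMSO / Schedule: compound incubation 1 h at room temperature, readout 45 min post-stimulation / Measured by: membrane potential fluorescence / Read-out: % inhibition of NPY effect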
NPY2 pot ag = potentiators or agonists of human neuropeptide Y receptor Y2; P49146; cells expressing NPY-Y2, potentiator/agonist read-out; activation, % at 3.6 µM; hit rate 0.45% among 220,000; AID 1359; in the data active means activation above about 27%;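 further: cells stimulated with NPY near EC25 plus isoproterenol at EC100; 0% = vehicle plus submaximal agonist and 100% = vehicle plus saturating agonist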
NPY-Y2 antag = NPY-Y2 (human) receptor antagonism | NPY-Y2 expressing cells, antagonist mode | AID 793 | hit rate 0.99% among 140,000 | P49146 | inhibition, % at 2.7 µM; in the data active means inhibition above about 17%;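 further: 0% = vehicle with agonist challenge and 100% = reference antagonist with challenge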
NPY-Y1 PAM-ag = potentiates or activates human NPY-Y1 receptor; P25929; NPY-Y1 expressing cells, potentiator/agonist activation; activation, % at 3.6 µM; hit rate 0.37% among 220,000; AID 1304; in the data active means activation above about 33%, passing the limit was not always enough;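 further: cells stimulated with NPY at EC10 then isoproterenol at EC100; 0% = low agonist plus stimulus and 100% = saturating agonist plus stimulus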
NPY-Y1 pot conf = human NPY-Y1 potentiation or agonism, confirmation | shares compounds with NPY-Y1 PAM-ag | hit rate 20% among 280 | activation, % at 3.6 µM | cell-based NPY-Y1 potentiator/agonist assay | AID 1546; in the data active means activation above about 45%;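 further: cells challenged with NPY at its EC10 plus isoproterenol stimulus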
NPY-Y2 counter = potentiates or activates NPY-Y2, counter-screen for NPY-Y1 hits; shares compounds with NPY-Y1 PAM-ag; hit rate 20% among 280; AID 1649; activation, % at 3.6 µM; HEK293-CNG cells, membrane-potential fluorescence (FLIPR), 1536-well; in the data active means activation above about 33%
NPY-Y1 ag = human NPY-Y1 agonism as potentiator counter-screen | hit rate 50% among 280 | shares compounds with NPY-Y1 PAM-ag | AID 1697 | HEK293 Y1-CNGC, membrane potential fluorescence, agonist mode | activation, % at 3.6 µM;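 active means percent activation above the mean of DMSO-only control wells plus 3 SD of those wells, cut at about 18% in these data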;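 further: cells challenged with isoproterenol plus Ro 20-1724 with no NPY in test wells; Y1 agonism lowers isoproterenol-driven cAMP and reduces probe fluorescence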
NPY-Y2 agonist = counter-screen for NPY-Y1 potentiators or agonists: agonists of NPY-Y2. shares compounds with NPY-Y1 PAM-ag. HEK293 Y2-CNGC, membrane potential fluorescence, agonist mode. activation, % at 3.6 µM. hit rate 67% among 280;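 active means activation above the solvent-only control wells' mean plus 3 SD, cut at about 11% in these data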;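 further: 0% = DMSO with isoproterenol and 100% = 40 nM NPY maximal response; agonism lowers cAMP so well fluorescence drops in active wells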
CNGC inh 2 = CNG channel inhibition, counter-screen for NPY-Y1 potentiators; shares compounds with NPY-Y1 PAM-ag; HEK293-CNG parental, isoproterenol cAMP, membrane potential fluorescence; inhibition, % at 3.6 µM; hit rate 42% among 280; AID 1704;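 active means inhibition above the mean of stimulated solvent-only control wells plus 3 SD, cut at about 22% in these data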;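 further: 0% = isoproterenol-stimulated DMSO wells and 100% = unstimulated DMSO wells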
Active calls of the source: *; x = not tested or not shown.

SMILES | NPY-Y1 antag | NPY2 pot ag | NPY-Y2 antag | NPY-Y1 PAM-ag | NPY-Y1 pot conf | NPY-Y2 counter | NPY-Y1 ag | NPY-Y2 agonist | CNGC inh 2
OC(CNCc1ccccc1F)(c1ccc(F)cc1)c1ccc(F)cc1 | 17 | -2 | x | -26 | x | x | x | x | x
CCN(CC)S(=O)(=O)c1cc(NC(=O)Cn2ncc(Cl)c(Cl)c2=O)ccc1C | x | 32 | x | 44* | 36 | 19 | 22* | 18* | 27*
O=C(NCc1nc2ccccc2[nH]1)c1ccc(Cl)c(S(=O)(=O)N2CCCC2)c1 | -5 | -5 | 1 | -16 | x | x | x | x | x
Cc1[nH]c2ccccc2c1C(=O)CN1C(=O)NC(C)(c2ccc(Cl)cc2Cl)C1=O (stereo not given) | -1 | 28 | -5 | 56* | 44 | 32 | 32* | 18* | 27*
O=C(CSc1nnc(-c2ccco2)o1)c1ccc[nH]1 | -1 | 6 | x | 15 | x | x | x | x | x
CC(=O)c1ccccc1OCC(O)CN1CCN(CCN2C(=O)c3cccc4cccc(c34)C2=O)CC1 (stereo not given) | -7 | 19 | x | 36* | 30 | 27 | 10 | 20* | 15
COc1ccc(NS(=O)(=O)c2ccc(NC(=S)NC(=O)/C=C/c3ccccc3)cc2)nn1 | 2 | 15 | -1 | -11 | x | x | x | x | x
O=C(Nc1ccccc1)Nc1cc(OCC(F)(F)F)cc(OCC(F)(F)F)c1 | -4 | 24 | -2 | 46* | 36 | 30 | 11 | 25* | 25*
CCOc1ccc(C(=O)Nc2ccc(N3CCN(C)CC3)cc2)cc1Br | 0 | 26 | 1 | 37* | 28 | 19 | 23* | 22* | 26*
CCc1ccc(N2CCN(C(=O)N3CCOCC3)CC2)cc1 | -3 | -4 | x | 0 | x | x | x | x | x
Cc1cc(OCC(O)CN)ccc1Cl (stereo not given) | 2 | 20 | x | 51* | 12 | 9 | 8 | 18* | 5
Cc1[nH]c2ccccc2c1C(=O)CSc1ccc(Cl)cc1 | -1 | -14 | x | 10 | x | x | x | x | x
N#Cc1c(-n2cccc2/C=N/O)sc2c1CCCC2 | 4 | 15 | 3 | 44* | 2 | -2 | -2 | 3 | -2
Cc1ccc(N2C(=S)NC3c4cc(Cl)ccc4OC2(C)C3C(=O)N(C)C)cc1 (stereo not given) | -6 | 26 | x | 35* | 74* | 44* | 51* | 47* | 51*
COc1ccc(N(C)S(=O)(=O)c2cccc(C(=O)NCc3ccc4c(c3)OCO4)c2)cc1 | 2 | 8 | x | -11 | x | x | x | x | x
COc1ccc(CCN2C(=NC(C)=O)SC3CS(=O)(=O)CC32)cc1OC (stereo not given) | x | 4 | x | -18 | x | x | x | x | x
COc1cc(OC)cc(C(=O)Nc2ccc(NC(=O)c3ccco3)c(Cl)c2)c1 | 6 | -21 | x | 67* | -16 | -10 | -10 | 9 | -5
CCOC(=O)C(Cc1ccccc1)C(=O)Nc1ccc(N(CC)CC)cc1 (stereo not given) | 0 | 8 | 2 | 46* | 50* | 23 | 31* | 19* | 14
COc1ccccc1N1CCN(CC(=O)Nc2ccc(CN3CCCCC3)cc2)CC1 | 6 | -8 | 4 | -22 | x | x | x | x | x
COc1ccc(CNC(=O)c2c(O)c3cccc4c3n(c2=O)CCC4)cc1OC | 1 | -16 | 2 | 35* | -8 | 0 | -3 | 3 | -1
Cc1cccc(SCc2noc(C(=O)NCC3CCCO3)c2C(=O)O)c1 (stereo not given) | 17 | -20 | 10 | -37 | x | x | x | x | x
COc1ccc(NC(=O)[C@@H](NC(=O)c2ccccc2F)C(C)C)cc1S(=O)(=O)N1CCOCC1 | 3 | -3 | x | 4 | x | x | x | x | x
Cc1ccc(-n2c(-c3ccccc3)c[n+]3c2CCC3)cc1 | -4 | -4 | x | -3 | x | x | x | x | x
Cc1cccc(N(C(=O)Nc2ccc(Cl)cc2)C2=NCC(C)S2)n1 (stereo not given) | -3 | -7 | x | 37* | 2 | 0 | 3 | 12* | 8
